# Bioassay records: PubChem BioAssay, several laboratories
# SENP7 block = blocks the human protease SENP7. Q9BQF6. recombinant SENP7, Z-RLRGG-aminoluciferin luminescence, 40 min. inhibition, % at 5 µM. 1.5% of 330,000 active. AID 434973;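 active means inhibition above about 50% at the single test dose, limit read from the data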;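 further: plate controls were DMSO with enzyme for no effect and no enzyme buffer wells for full effect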
# Target sequence (Q9BQF6 706-1050 limits assumed): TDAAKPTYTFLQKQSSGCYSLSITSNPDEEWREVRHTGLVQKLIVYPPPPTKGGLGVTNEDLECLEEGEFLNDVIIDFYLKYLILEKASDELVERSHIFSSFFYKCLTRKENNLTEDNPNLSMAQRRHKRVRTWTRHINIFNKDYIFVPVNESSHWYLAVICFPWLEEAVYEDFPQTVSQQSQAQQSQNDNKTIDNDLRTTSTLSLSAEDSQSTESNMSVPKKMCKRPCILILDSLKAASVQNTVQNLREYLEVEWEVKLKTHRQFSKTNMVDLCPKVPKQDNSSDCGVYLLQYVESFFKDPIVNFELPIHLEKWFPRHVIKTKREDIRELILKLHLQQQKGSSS
# UCH37 DUB inh = human UCH37 deubiquitinating enzyme inhibition; Q9Y5K5; purified proteasome/UCH37, Ub-AMC cleavage fluorescence; inhibition, % (concentration not given with the values); 0.33% of 330,000 active; AID 588478;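 active means mean inhibition over replicate wells above about 20%, limit read from the data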;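 further: 0% = compound-free wells with enzyme and 100% = wells lacking proteasome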
# Target sequence (Q9Y5K5 whole entry, looked up): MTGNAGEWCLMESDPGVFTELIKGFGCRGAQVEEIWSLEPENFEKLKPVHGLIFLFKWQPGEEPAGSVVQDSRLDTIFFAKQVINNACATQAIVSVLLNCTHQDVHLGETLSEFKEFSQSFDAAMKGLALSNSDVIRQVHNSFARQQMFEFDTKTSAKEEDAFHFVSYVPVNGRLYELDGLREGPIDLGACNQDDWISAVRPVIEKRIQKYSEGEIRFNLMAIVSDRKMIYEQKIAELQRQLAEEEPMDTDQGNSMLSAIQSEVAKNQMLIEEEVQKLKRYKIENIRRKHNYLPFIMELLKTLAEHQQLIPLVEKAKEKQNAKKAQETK
#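 Test system – human UCH37 enzyme supplied as purified proteasome complex · Incubation – 30 min preincubation with enzyme, 25 min cleavage at room temperature · Detection – AMC fluorescence from Ub-AMC cleavage, excitation 355 nm, emission 460 nm · Benchmarks – no-proteasome wells (full inhibition) and compound-free wells (no inhibition)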
# SENP8 block-1 = blocks human SENP8 cleavage of Nedd8 substrate; Q96LD8; recombinant SENP8, Nedd8 substrate fluorescence; inhibition, % at 20 µM; 0.64% of 360,000 active; in the data active means inhibition mostly above about 40%, no sharp cut-off; inactive means mostly below about 27%
# SENP8 block-2 = SENP8 protease inhibition; Q96LD8; purified SENP8, Z-RLRGG-aminoluciferin cleavage, luminescence; inhibition, % at 10 µM; 1.2% of 330,000 active; AID 2540; in the data active means inhibition above about 50%
# SENP1 FRET inh = SENP1 (human) catalytic domain inhibition. recombinant SENP1 catalytic domain, CyPet-SUMO1-YPet FRET cleavage. inhibition, % at 10 µM. 0.21% of 360,000 active. AID 624204;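 active means inhibition at least 30% at 10 µM, raw YFP signal under a set limit, fluorescence ratio 0.5 to 1.5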;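 further: 0% = enzyme with DMSO and 100% = no enzyme wells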
#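 Test system: recombinant human SENP1 catalytic domain, His6-tagged / Medium: pH 8 Tris buffer with EDTA, NaCl, BME, BSA, NP40, catalase / Also added: SUMO1 FRET substrate flanked by Cypet and Ypet, 25 nM / Times: 50 min reaction at room temperature / Signal: FRET, CFP and YFP emission / Control set: no-enzyme low control and enzyme-plus-DMSO high control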
# SENP6 inh = inhibitors of human SENP6 protease | Q9GZR1 | Recombinant SENP6 catalytic domain, aminoluciferin luminescence | inhibition, % at 10 µM | 1.8% of 330,000 active | AID 2599;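 active means inhibition above about 50% at the single tested dose, limit read from the data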;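 further: plate controls were DMSO wells with enzyme for no effect and DMSO wells lacking enzyme for full effect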
# SENP8 confirm = confirmation of human SENP8 protease inhibitors; shares compounds with SENP7 block; Recombinant SENP8, Z-RLRGG-aminoluciferin luminescence, 60 min; inhibition, % at 12.5 µM; 40% of 6,200 active; AID 488912;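 active means mean inhibition across replicates above about 50%, limit read from the data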
# SENP6 confirm = confirmation of human SENP6 protease inhibitors; inhibition, % at 12.5 µM; recombinant SENP6, Z-RLRGG-aminoluciferin luminescence; AID 488915; shares compounds with SENP7 block; 58% of 6,200 active
# SENP7 conf = human SENP7 inhibition, confirmed. AID 488917. inhibition, % at 12.5 µM. 69% of 6,200 active. recombinant SENP7, Z-RLRGG-aminoluciferin luminescence, 40 min. shares compounds with SENP7 block
# Casp3 select = caspase-3 inhibition (SENP selectivity assay); shares compounds with SENP7 block; purified caspase-3, Z-DEVD-aminoluciferin luminescence, 60 min; inhibition, % at 12.5 µM; 60% of 6,200 active; AID 488918;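 active means mean inhibition above about 50%, limit read from the data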;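 further: plate controls were enzyme with DMSO for no effect and wells without caspase-3 for full effect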
# Luc interf = luminescence interference (SENP counter-screen). shares compounds with SENP7 block. inhibition, % at 12.5 µM. 39% of 6,200 active. Pre-incubated SENP8/Z-RLRGG-aminoluciferin, luciferase luminescence interference. AID 488919;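 active means mean inhibition above about 50% when retested at one dose, limit read from the data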;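 further: plate controls were DMSO wells with completed reaction for no effect and substrate without enzyme for full effect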
# * marks the source's active call; other numbers are inactive results; · = no result shown. Sampled rows, rich in hits. Any-hit rate of the full collection: about 2.6%.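 How the source made its calls, unless noted: active means mean inhibition above about 50% in the one-dose retest (limit read from the data); inactive means the rest.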
SMILES,SENP7 block,UCH37 DUB inh,SENP8 block-1,SENP8 block-2,SENP1 FRET inh,SENP6 inh,SENP8 confirm,SENP6 confirm,SENP7 conf,Casp3 select,Luc interf
CC(=O)c1ccc(NC(=O)c2cnn3ccccc23)cc1,37.1,5.1,-20.4,26.9,1.8,56.1*,32.9,32.4,73.4*,72.7*,59.6*
C=CCc1ccc(OCCCOc2ccc(C(=O)O)cc2)c(OC)c1,-5.0,0.9,3.8,-7.8,2.3,-2.5,·,·,·,·,·
CC(=O)Nc1c(C#N)c(-c2ccccc2)c(C#N)c(=O)n1-c1ccc(C)cc1,·,·,-157.4,·,-1.4,·,·,·,·,·,·
Cc1cccc(OCC(=O)NCC(=O)NN=Cc2cccnc2)c1,·,0.4,·,·,·,·,·,·,·,·,·
CC(C)(C)c1nnc(NN=Cc2ccc(O)cc2)n(N)c1=O,·,9.2,·,·,·,·,·,·,·,·,·
Cc1cccc(OCc2cc(-c3ccccc3)no2)c1C,66.6*,0.6,19.3,54.8*,-1.5,67.4*,9.4,42.9,70.0*,38.4,20.4
Cc1nc(C#N)c(N/N=C/c2cccc(Cl)c2)o1,11.2,·,-18.6,86.1*,1.7,77.9*,-3.0,90.7*,99.8*,79.9*,84.2*
COc1cc(C=c2sc3nc(=O)c(-c4ccccc4)nn3c2=O)ccc1OCCC(C)C,·,3.6,·,·,·,·,·,·,·,·,·
O=C1C=CC(=O)N1CCNc1ncc(C(F)(F)F)cc1Cl,-2.9,1.2,17.5,-9.1,1.8,-14.9,·,·,·,·,·
Cc1cc(C(C)(C)C)ccc1OCCCCN1CCCC1,-10.6,3.1,1.2,-4.6,4.1,-12.4,·,·,·,·,·
COc1ccc(NN=C(C#N)S(=O)(=O)C(C)(C)C)cc1,·,17.3,·,·,·,·,·,·,·,·,·
O=c1c2c3c(sc2ncn1N=Cc1ccc([N+](=O)[O-])o1)CCCC3,·,-0.3,·,·,·,·,·,·,·,·,·
Cc1cccc(C(=O)ON=C(c2ccccc2)c2cccnc2)c1,·,1.2,·,·,·,·,·,·,·,·,·
NC(=O)COc1ccc(C=NNS(=O)(=O)c2ccccc2)cc1,·,-0.3,·,·,·,·,·,·,·,·,·
Cc1oc(/N=C/c2ccc(O)cc2O)c(C#N)c1C,-9.3,·,-12.5,32.0,-92.6,57.4*,81.3*,82.3*,93.9*,55.5*,26.8
CCCOc1ccc(-c2nc(-c3ccc([N+](=O)[O-])cc3)cs2)cc1,5.9,5.5,8.3,2.6,3.8,9.5,·,·,·,·,·
C/C(=N\NC(=O)c1ccoc1C)c1ccccc1,69.4*,·,20.3,51.0*,2.6,72.7*,11.2,59.5*,87.3*,84.4*,49.8
CCN(C(=S)Nc1cccnc1)c1ccccc1,10.7,0.9,12.1,-1.6,0.1,6.7,·,·,·,·,·
Cc1ccsc1C=Nn1cnc2sc(C)c(C)c2c1=O,·,4.7,·,·,·,·,·,·,·,·,·
NC(=NOC(=O)c1ccccc1F)c1nonc1N,·,0.0,·,·,·,·,·,·,·,·,·
O=[N+]([O-])c1ccc(/C=C/c2ccc3cccc(O)c3n2)cc1,53.1*,8.2,22.2,33.8,3.0,45.3,0.2,5.2,6.0,10.9,7.3
Cc1cc(C)cc(NC(=S)Nc2cccc3ccccc23)c1,25.6,1.0,-391.3,59.1*,-13.9,70.6*,-3.0,2.3,0.8,5.9,7.4
Cc1occc1C(=O)Nc1ccc2ccccc2c1,-4.8,-6.5,-18.2,82.2*,-3.9,-8.3,7.0,95.6*,102.3*,91.7*,94.7*
COc1c(Cl)cccc1-c1cn2ccccc2n1,92.7*,-35.0,-412.8,88.5*,1.7,93.0*,92.7*,92.6*,100.7*,92.2*,44.2
CN1CCN(N=Cc2ccc(-c3ccccc3)cc2)CC1,·,3.6,·,·,·,·,·,·,·,·,·
SMILES,SENP7 block,UCH37 DUB inh,SENP8 block-1,SENP8 block-2,SENP1 FRET inh,SENP6 inh,SENP8 confirm,SENP6 confirm,SENP7 conf,Casp3 select,Luc interf
Cc1ccc(-c2csc(Nc3ccccn3)n2)cc1,88.9*,-0.9,4.0,87.2*,1.1,91.4*,92.2*,92.1*,98.1*,68.7*,77.1*
CCCc1noc(-c2ccc(-c3ccccc3)cc2)n1,67.9*,-0.2,16.3,50.1*,0.6,40.9,25.9,40.1,55.1*,50.4*,30.0
O=C(CCN1C(=O)/C(=C\c2ccccc2F)SC1=S)Nc1ccc(C(=O)O)c(O)c1,11.6,·,9.6,64.4*,2.8,66.0*,77.6*,73.3*,66.8*,12.1,51.7*
N#Cc1ccsc1NC(=O)CCc1ccccc1,70.4*,1.2,8.3,60.1*,-7.6,23.0,13.7,27.8,68.3*,53.2*,47.0
C(=N\Nc1nncc2ccccc12)/c1ccccn1,20.4,·,28.7,23.4,3.3,43.7,·,·,·,·,·
O=S(=O)(NC1CCCCC1Nc1ccc(Cl)cc1)c1ccccc1 (stereo not drawn),-0.2,3.3,18.7,6.6,0.0,-10.6,·,·,·,·,·
Cc1cc(C(=O)COC(=O)c2ccc(F)cc2F)c(C)n1C1CC1,43.3,-1.3,11.8,49.6,0.7,63.6*,-1.3,-13.5,33.0,13.9,-3.1
COc1ccc(C(=O)Nc2ccc(C)cn2)c(OC)c1,94.4*,2.6,10.2,89.8*,0.9,90.5*,93.0*,92.4*,99.8*,93.8*,91.3*
COc1ccc2[nH]c3c(NCCN4CCCCC4)ncnc3c2c1,-2.9,-67.0,-262.8,-9.7,-2.0,-53.8,·,·,·,·,·
c1ccc2c(c1)oc1c(Nc3ccc4c(c3)OCCO4)ncnc12,91.9*,-14.3,-96.6,84.7*,-21.8,92.5*,21.6,79.2*,90.0*,59.9*,23.0
CCOC(=O)Cc1csc(NC(=O)c2cc3ccccc3o2)n1,28.7,2.2,-23.2,17.9,1.2,9.9,·,·,·,·,·
O=C(NN=Cc1c[nH]c2ccccc12)c1cc(Br)ccc1O,·,-40.5,·,·,·,·,·,·,·,·,·
CC1CCN(C(=O)Nc2ccc3nsnc3c2)CC1,0.5,-49.9,-316.0,-3.5,21.5,-11.4,·,·,·,·,·
O=C(NNC(=O)c1cc2ccccc2o1)c1ccc(Cl)cc1,-4.7,-1.0,12.3,-0.2,3.8,-2.9,·,·,·,·,·
CCCCC(=O)N1CCN(c2nc3ccc(F)cc3s2)CC1,81.9*,4.9,1.0,72.6*,2.9,84.1*,77.8*,74.9*,94.6*,89.0*,48.7
COc1ccc(/C=C(/NC(=O)c2ccccc2)C(=O)NN=Cc2sccc2C)cc1,·,3.1,·,·,·,·,·,·,·,·,·
CC(=O)Nc1nc(-c2ccc3c(c2)OCO3)cs1,41.5,3.9,26.6,8.9,0.9,52.3*,27.2,24.5,56.3*,52.5*,22.1
O=C(Nc1ccc2ccccc2c1)c1ccc(Cl)cc1Cl,84.7*,·,18.3,55.5*,3.4,67.5*,-0.5,53.8*,50.5*,54.6*,9.6
COC(=O)C=c1sc(=C(C#N)C(=O)N2CCCCC2)n(-c2ccccc2)c1=O,·,1.2,·,·,·,·,·,·,·,·,·
